# Results published in PubChem BioAssay.
# The source made the active and inactive calls. Cut-off read from the data, not from the text of the source, unless noted: active = inhibition above about 31%; inactive = the rest.
# Columns and labels:
# [1] = HUVEC growth inhibition – cell-based, human, primary screen (AID 575;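 active = viability at or below 30% in both replicate assays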;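 note: 100% = median of untreated cell wells with 0.1% DMSO on each plate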); conditions: HUVEC proliferation, CellTiter-Glo luminescence, 72 h; at 10 µM; stronger effect = lower value
# Procedure, shortened: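 Test system – primary HUVEC, no more than 12 passages · Dosing – one dose, 10 µM final, 0.1% DMSO · Times – 72 h treatment at 37 °C · Measured by – ATP-based CellTiter-Glo luminescent read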
# [2] = growth inhibitors of H69AR lung tumor, primary screen, human, duplicate replicates (AID 580;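 active = viability at or under a set limit in both replicates, limit being median viability minus 3 SD, cut at about 48% in these data, passing the limit was not always enough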;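 note: 100% = mean luminescence of untreated wells and 0% = no signal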); conditions: H69AR lung tumor cells viability, ATP luminescence, 72 h; at 10 µM; stronger effect = lower value
# [3] = reversal of MRP1-mediated doxorubicin resistance, pilot screen, H69AR cells, doxorubicin co-treatment (AID 601;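 active = viability loss from added drug above about 55%, and viability with drug at most 40%, in both replicates, limit read from the data, passing the limit was not always enough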); conditions: CellTiter-Glo, 72 h, at 10 µM; for differential viability (reversal): stronger effect = higher value
# [4] = 384-well plate pilot, post-Golgi transport modulator project, inhibition of yeast transport mutant growth (AID 636); conditions: absorbance 615 nm, about 18 h, stronger effect = higher value
# [5] = growth suppression of yeast trafficking mutant, preliminary HTS, modulators of trafficking downstream of Golgi apparatus project, 1536-format plate, OD 615 nm (AID 637; in the data active = inhibition above about 30%); conditions: yeast transport mutant growth, absorbance 615 nm, 18 h; stronger effect = higher value
# [6] = H69AR cells + 2 uM doxorubicin, measured here: viability with 2 uM doxorubicin, stronger effect = lower value
# [7] = H69AR cells, compound alone cytotoxicity
Compound,viability [1],viability [2],differential viability (reversal) ([3]; H69AR cells + 2 uM doxorubicin),"viability [3, 6] [%]","viability [3, 7] [%]",inhibition [4],inhibition [5]
O=C1CC(c2ccccc2)CC(O)=C1C=NCCCN1CCOCC1 (configuration not stated),100% (inactive),100% (inactive),5.34% (inactive),95,100,-1.05% (inactive),-3.49% (inactive)
Cc1ccc(NC(=O)c2ccccc2F)nc1,68.1% (inactive),90.9% (inactive),-6.37% (inactive),97.2,90.9,-4.93% (inactive),1.11% (inactive)
CN(C)S(=O)(=O)n1cnc(-c2ccccc2)c1-c1ccccc1,99.8% (inactive),98.3% (inactive),-3.79% (inactive),102,98.3,-1.32% (inactive),-2.86% (inactive)
Cc1cccc(-n2c(N)c(C(=O)N3CCN(C)CC3)sc2=S)c1,101% (inactive),92.2% (inactive),8.09% (inactive),84.2,92.2,-0.39% (inactive),-7.3% (inactive)
CC1CC(=O)c2cnc(NCC3CCCO3)nc2C1 (configuration not stated),103% (inactive),87.3% (inactive),4.31% (inactive),83,87.3,-6.8% (inactive),6.03% (inactive)
CCOC(=O)NC(=O)CSc1nnc(C)s1,115% (inactive),105% (inactive),8.07% (inactive),96.5,105,-4.08% (inactive),3.65% (inactive)
CC1=C(C#N)C(c2ccc3ncccc3c2)C(C#N)=C(C)N1,86.2% (inactive),97% (inactive),-1.7% (inactive),98.7,97,-4.74% (inactive),0% (inactive)
CCOc1ccccc1-n1c(SCC(=O)NC(C)CC)nnc1-c1ccoc1C (configuration not stated),82.5% (inactive),88.7% (inactive),9.12% (inactive),79.6,88.7,-6% (inactive),-1.75% (inactive)
c1ccc2c3nnc4n(c-3nc2c1)CCCS4,94% (inactive),104% (inactive),11.4% (inactive),92.7,104,-1.32% (inactive),4.6% (inactive)
CCc1ccc(NC(=O)c2cccnc2)cc1,95.9% (inactive),105% (inactive),23.7% (inactive),81.7,105,-7.2% (inactive),-3.02% (inactive)
COC(=O)c1ccc(C2CC(=O)Nc3cc(OC)c(OC)c(OC)c32)cc1 (configuration not stated),83.6% (inactive),89.4% (inactive),11.6% (inactive),77.8,89.4,-3.47% (inactive),0.63% (inactive)
CCOc1ccc(OCC)c(NC(=O)C2CCN(c3ncccn3)CC2)c1,105% (inactive),86.1% (inactive),-12.5% (inactive),98.5,86.1,-3.47% (inactive),-2.06% (inactive)
CCCCn1c(NC(=O)CC)c(C#N)c2nc3ccccc3nc21,77.4% (inactive),81.9% (inactive),2.13% (inactive),79.8,81.9,-6.67% (inactive),-2.38% (inactive)
Cc1cc(C(=O)Nc2cccc(O)c2)c(C)o1,87.1% (inactive),90% (inactive),3.61% (inactive),86.4,90,-4.55% (inactive),3.17% (inactive)
O=C(O)c1cccn2c(=O)c3ccccc3nc12,101% (inactive),95.8% (inactive),4.45% (inactive),91.4,95.8,-2.8% (inactive),-2.22% (inactive)
CCN(CC(=O)NC(=O)NCc1ccco1)Cc1nc2ccccc2c(=O)[nH]1,86.5% (inactive),79.7% (inactive),2.42% (inactive),77.3,79.7,-0.78% (inactive),1.43% (inactive)
O=C(CN1CCN(c2ncc(C(F)(F)F)cc2Cl)CC1)Nc1ccc2c(c1)OCO2,85.7% (inactive),93.2% (inactive),0.28% (inactive),92.9,93.2,0.65% (inactive),-4.29% (inactive)
CCn1c(SCC(=O)Nc2ccc(C(=O)OC)cc2)nnc1-c1cccs1,109% (inactive),92.3% (inactive),5.75% (inactive),86.6,92.3,-6% (inactive),6.98% (inactive)
COC(=O)c1sccc1NC(=O)c1ccncc1,115% (inactive),86.4% (inactive),8.91% (inactive),77.5,86.4,-3.95% (inactive),5.56% (inactive)
COc1ccc(-c2noc(CCC(=O)Nc3nc4ccccc4s3)n2)cc1,88.2% (inactive),88.1% (inactive),-3.04% (inactive),91.1,88.1,2.21% (inactive),7.46% (inactive)
O=C(CN(c1ccc(F)cc1)S(=O)(=O)c1ccc2c(c1)OCCO2)NCC1CCCO1 (configuration not stated),96.5% (inactive),100% (inactive),13.4% (inactive),87.1,100,-3.42% (inactive),2.54% (inactive)

Compound,viability [1],viability [2],differential viability (reversal) ([3]; H69AR cells + 2 uM doxorubicin),"viability [3, 6] [%]","viability [3, 7] [%]",inhibition [4],inhibition [5]
CCOC(=O)Cc1csc(NC(=O)CSc2nnc(C)n2C)n1,108% (inactive),95.2% (inactive),5.79% (inactive),89.4,95.2,6.27% (inactive),-5.4% (inactive)
CCCSc1nnc(-c2ccccc2NC(=O)CC)c(=O)[nH]1,99.4% (inactive),103% (inactive),14.4% (inactive),88.1,103,-5.87% (inactive),3.97% (inactive)
Cn1c(=O)[nH]c(=O)c2c1nc(NC1CCCCC1)n2CC(=O)NC1CCCCC1,99.5% (inactive),94.7% (inactive),14.6% (inactive),80.1,94.7,-7.6% (inactive),5.87% (inactive)
COc1ccc(C2C3=C(OC(C)=O)c4ccccc4C3=Nc3c2c(=O)n(C)c(=O)n3C)cc1 (configuration not stated),65.4% (inactive),74.1% (inactive),0.425% (inactive),73.7,74.1,-4% (inactive),0.79% (inactive)
Cc1ccc(-c2[nH]nc3c2C(c2ccoc2)C(C#N)=C(N)O3)cc1C (configuration not stated),90.2% (inactive),86.7% (inactive),0.74% (inactive),86,86.7,-1.45% (inactive),-1.27% (inactive)
CCc1nnc(NC(=O)CSc2nc3ccccc3s2)s1,93% (inactive),101% (inactive),10.1% (inactive),91.1,101,-2.24% (inactive),0.48% (inactive)
O=C(Nc1ccc(S(=O)(=O)Nc2ccc(Cl)cc2)cc1)C1CCCO1 (configuration not stated),62% (inactive),90.2% (inactive),0.92% (inactive),89.3,90.2,-6% (inactive),-5.4% (inactive)
CCOC(=O)N1CCN(C(=O)C(NS(=O)(=O)c2cccc3nsnc23)c2ccccc2)CC1 (configuration not stated),100% (inactive),94.2% (inactive),-6.95% (inactive),101,94.2,-3.38% (inactive),-0.63% (inactive)
Cc1nc(NCc2ccccn2)c2ccccc2n1,71% (inactive),104% (inactive),16.4% (inactive),87.9,104,2.08% (inactive),2.7% (inactive)
Cc1ccc2c(COn3nnc4ccc(S(=O)(=O)N(C)C)cc43)cc(=O)oc2c1C,79.5% (inactive),72.1% (inactive),-3.53% (inactive),75.6,72.1,-1.04% (inactive),2.7% (inactive)
COCCn1nnnc1C(C(C)C)N(Cc1cccnc1)Cc1ccccc1Cl (configuration not stated),96.4% (inactive),83.8% (inactive),34.7% (inactive),49,83.8,-2.34% (inactive),2.06% (inactive)
CCOc1cc(C)c(C(C)C)cc1S(=O)(=O)N1CCN(C)CC1,96.1% (inactive),96.2% (inactive),2.99% (inactive),93.2,96.2,1.84% (inactive),-5.71% (inactive)
COC(=O)c1ccc(CN(c2ccccc2OC)S(=O)(=O)c2cccs2)o1,98.8% (inactive),86.2% (inactive),-15.4% (inactive),102,86.2,-6.88% (inactive),-7.14% (inactive)
Cc1csc(OCc2ccc(C#N)cc2)n1,98.6% (inactive),101% (inactive),16.2% (inactive),85,101,-5.32% (inactive),3.97% (inactive)
CSC1=C(C#N)C(c2ccc(C)cc2)C2=C(CCCC2=O)N1 (configuration not stated),91.3% (inactive),77.6% (inactive),10.1% (inactive),67.5,77.6,-2.99% (inactive),-0.95% (inactive)
CCc1ccc(CCC(=O)Nc2ccc(C)c(C)c2)o1,102% (inactive),95.1% (inactive),7.16% (inactive),87.9,95.1,-8.4% (inactive),-3.65% (inactive)
CCOC(=O)c1cccc(NC(=O)CCn2nnc3ccccc32)c1,89.9% (inactive),98.6% (inactive),9.72% (inactive),88.9,98.6,-2.5% (inactive),0.48% (inactive)
COc1cccc(CC(NC(C)=O)C(=O)NC2CCN(c3c4c(nc5ncnn35)CCC4)CC2)c1 (configuration not stated),90.4% (inactive),96.1% (inactive),8.17% (inactive),87.9,96.1,-6.18% (inactive),3.17% (inactive)
Cc1ccc(Nc2nc(CSc3nnc(-c4cccs4)o3)cs2)cc1,78.7% (inactive),90.5% (inactive),-1.67% (inactive),92.2,90.5,-4.8% (inactive),-2.22% (inactive)
Cc1nc(C)c(C(=O)C2=C(O)C(=O)N(CCN3CCOCC3)C2c2ccco2)s1 (configuration not stated),109% (inactive),86.3% (inactive),-3.34% (inactive),89.7,86.3,-4.8% (inactive),3.02% (inactive)
